# Experimental data taken from the RNAGym collection of RNA variant scans (doi:10.1126/science.aae0568).
# This sample holds only a part of the variants without activity.
# B1: tRNA (parent)
# chain: GUUCCGUUGGCGUAAUGGUAACGCGUCUCCCUCCUAAGGAGAAGACUGCGGGUUCGAGUCCCGUACGGAACG
# Variants of: B1
# Assay: yeast fitness relative to wild type (ratio to wild type); higher = fitter; tRNA-Arg(CCU), competitive growth, 37 C, YPD
# How it was run: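 Genotype frequency changes were the basis for Darwinian fitness relative to wild type. The frequencies came from 100-nucleotide paired-end sequencing of gene amplicons from the start population and each end population of pooled yeast strains with tRNA-Arg(CCU) gene variants at the native locus. Competition ran in YPD at 37°C for 24 hours in six replicates, genotypes needed ≥ 100 starting reads, and estimates < 0.5 were set to 0.5.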
row,Variant,yeast fitness
1,GUUCGGUUGGCGAAAUGGAAACGCGUCUCUCUCCUAAGGAGAAGACUGCGGGUUCGAGUCCCGUACGGAUCG,≤ 0.5
2,GUUCGGUUGGCGUAAAGGUAACGCGUCUCCCUACUAAGGAGAAGACUGCGGGUUCGAGUCCCGUACGGAACG,≤ 0.5
3,GUUCGGUUGGCGAAAUGGUAACGCGUCUCCGUCCUAAGGAGAAGACUGCAGGUUCGAGUCCCGUGCGGAACG,≤ 0.5
4,GUUCGGUUGGCGAAAUGGUAACGCGUCUCCGUCCUAAGGAGAAGACUGCAGGUUCGAGUCCCGUCCGGAACG,0.58
5,GUUCGGUUGGCGCAAUGGUAACGCGUCUCCCUCCUAAGGAGAAGACUGCGGGUUCGAGUCCCGUACGGACCG,0.579
6,GUUCGGUUGGCGCAAUGGUAACGUGUCUCCCUCCUAAGGAGAAGACUGUGGGUUCGAGUCCCGUACGGAACG,0.526
7,GUUCGGUUGGCGGAAUGGUAACGCGUCUUCCUCCUAAGGGGAAGACUGCGGGUUCGAGUUCCGUGUGGAACG,≤ 0.5
8,GUUCGGUUGGCGUAAUGGCAACGCGUCUCCCUCCAAAGGAGACGACUGCGGGUUCGAGUCCCGUCCGGAACG,≤ 0.5
9,GUUCGGUUGGCGUAAUGGCAACGCGUCUCCCUCCUAAGGAGAAGACUGCGGGUUCGAGUCCCGUACCGAACG,0.682
10,GUUCGGUUGGCGGAAUGGUUACGCGUCUCCCUCCUAGGGAGAAGACUGCGGCUUCGAGUCCCGUACGAAACG,≤ 0.5
11,GUUCGGUUGGCGCAAUGGUAGCGCGUCUCCCUCCUAAGGAGAAGACUGAGGGUUCGAGUCCCGUACGGAACG,≤ 0.5
12,GUUCGGUUGGCGUAAUGGGAAUGCGUCUCCCCCCUAAGGAGAAGACUGCGGGUUCAAGUCCCGUCCGGAACG,≤ 0.5
13,GUUCGGUUGGCGUAAUGGUAACGCGACUCCCUCCUCAGGAGGAGACUGCGGGUUCGAGUCCCGUACGGAACG,≤ 0.5
14,GUUCGGUUGGCGCAAUGGUAACGUGUCUCCCUCCUAAGGAGAAGACUGUGGGUUCGAGUCCCGUACGGAGCG,≤ 0.5
15,GUUCGGUUGGCGUAAUGGAAACGCGUCUCGCUCCUAAGCAGAAGACUGCGGGCUAGAGUCCCGUACGGAACG,≤ 0.5
16,GUUCGGUUGGCGUAAAGGUAACGCGUCUCCCUCGUAAGCAGAAGACUGCGGGUUAGCGUCCCGUACGGAACG,≤ 0.5
17,GUUCGGUUGGCGUAAAGGUAACGCGUCUCCCUCCUAAGGAGAAGACUGCGGGUUCGUGUCCCGUACGGAACG,≤ 0.5
18,GUUCGGUUGGCGGAAUGGUAACGCGUUUCCCUCCUAAGGAAAAGACUGCGGGUUCGAGUCCCGUACGGAACG,0.541
19,GUUCGGUUGGCGUAAAGGUACCGCGUCUCCCUCCUAAGGAGAAGACUGCGGGUUCGCGUCCCGUACGGAACG,0.624

row,Variant,yeast fitness
1,GUUCGGUUGGCGCAAUGGUAACGCGUCUCCCUCCUAAGGAGAGGACUGCCGGUUCGAGUCCCGUACGGAACG,0.566
2,GUUCGGUUGGCGCAAUGGUCACGCGUCUCCCGCCUAAGGAGAAGAUUGCGGGUUCGAGUCCCGUACGGAACG,0.703
3,GUUCGGUUGGCGCAAUGGUACCGCGUCUCCCUCCUAAGGAGAAGACUGCGGGUUCGAGUCCCGUACGGAACG,0.585
4,GUUCGGUUGGCGGAAUGCUACCGCGUCUCCCUCCUAAGGAGAAGACUGCGGGUUCGAGUGCCGUUUGGAACG,≤ 0.5
5,GUUCGGUUGGCGCAAUGGUACCGCGUCUCCCUCCUAAGGAGAAGACUGCGGGUUCGAGUCCCGUACAGAACG,≤ 0.5
6,GUUCGGUUGGCGAAAUGGUAACACGUCUCCCUCCUAAAGAGAAGACUACGGGUUCGAGUACCGUACGGAACG,≤ 0.5
7,GUUCGGUUGGCGAAAUGGUAAGGCGUCUGCCUCCUAAGGUGAAGACUGCGGGUUCGAGUCCUGUACGGAACG,≤ 0.5
8,GUUCGGUUGGCGCAAUGGUAAGGCGUCUGCCUCCUAAGGAGAAGCCUGCGGGUUCGAGUCCCGUACGCGACG,≤ 0.5
9,GUUCGGUUGGCGAAAUGGUAACGCGUCUCCGUCCUAAGGAGAAGACUGCAGGUUCGAGUCCCGUACAGGACG,≤ 0.5
10,GUUCGGUUGGCGCAAUGGUAACGCGUCUCCCUCCUAUGGAGAAGACUGCGCGUUCGCGUCCCGUACGGAACG,≤ 0.5
11,GUUCGGUUGGCGAAAUGGUAAGGCGUCUGCCUCCUAAGGUGAAGACUGCGGGUCCGAGUCGCGUACGGAACG,0.588
12,GUUCGGUUGGCGUAAUGGUAACGCGCCUCCCUCCUAGGGAGAAGACUGCGGGUUCGAGUACCGUACGGAACG,≤ 0.5
13,GUUCGGUUGGCGUAAAGGUAACGCGUCUCCGUCCUAAGGAGAAGACUGCGGGUUCGAGUCCCGUUAGGAACG,≤ 0.5
14,GUUCGGUUGGCGGAAUGGUAACGCGUCUUCCUCCUAAGGGGAAGACUGCGGGUUCGAGUCCCGUACGGAACG,≤ 0.5
15,GUUCGGUUGGCGUAAUGGCAACGCGUCUCCCUCCUAAGGAGAAGACUGCGGGUUCGAGUCCCGUACGGAACG,0.997
16,GUUCGGUUGGCGUAAUGGAAACGCGUCUCCCUCCUAAGGAGAAGACUGCGGGUUCGAGUCCCGUACGGAACG,0.818
17,GUUCGGUUGGCGAAAUGGUAAGGCGUUUGCCUCCUAAGGUGAAGACUGCGGGUCCGAGUCGCGUACGGAACG,≤ 0.5
18,GUUCGGUUGGCGUAAUGGUAACGCGCCUCCCUCCUAAGGAGAAGACUGCGGGUUCGAGUCCCGUACGGAACG,0.803
